# B1: Osa-1-4 twister ribozyme (parent)
# chain: CCGCCUAACACUGCCAAUGCCGGUCCCAAGCCCGGAUAAAAGUGGAGGGGGCGG
# Variants of: B1
# Assay: self-cleavage, relative activity (ratio to wild type); higher = more cleavage; co-transcriptional
# Method in brief: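 In vitro transcription at 37 °C for 2 h allowed the twister ribozyme to cleave itself as it was made. Its 54-nucleotide Oryza sativa template had been synthesised with 97 % wild-type base and 1 % of each other base at the 48 positions downstream of the cleavage site. A template-switching oligonucleotide was used for reverse transcription, followed by PCR amplification and deep sequencing. Whether reads carried upstream sequence set the cleavage status, and relative activity is the fraction cleaved normalised to wild type.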
row,Variant,self-cleavage
1,CCGCCUAACACUUCCAAUGCCGGUCCCAAGCCCGGAUAAAAGUGGAGGCGGCGG [G13U G49C],0.01
2,CCGCCUAACACUUCCAAUCCCGGUCCCAAGCCCGGAUAAAAGUGGAGGGGGCGG [G13U G19C],0.01
3,CCGCCUAACACUUCCAAUUCCGGUCCCAAGCCCGGAUAAAAGUGGAGGGGGCGG [G13U G19U],0.04
4,CCGCCUAACACUUCCAAUACCGGUCCCAAGCCCGGAUAAAAGUGGAGGGGGCGG [G13U G19A],0.03
5,CCGCCUAACACUCCCAAUGCCGGUCCCAAGCCCGGAUAAAAGUGGAUGGGGCGG [G13C G47U],0.02
6,CCGCCUAACACUCCCAAUGCCGGUCCCAAGCCCGGAUAAAAGUGGACGGGGCGG [G13C G47C],0.01
7,CCGCCUAACACUCCCAAUGCCGGUCCCAAGCCCGGAUAAAAGUGGAAGGGGCGG [G13C G47A],0.02
8,CCGCCUAACACUUCCAAUGCCGGUCCCAAGCCCGGAUAAAAGUGCAGGGGGCGG [G13U G45C],0.01
9,CCGCCUAACACUUCCAAUGCCGGUCCCAAGCCCGGAUAAAAGUGUAGGGGGCGG [G13U G45U],0.02
10,CCGCCUAACACUUCCAAUGCCGGUCCCAAGCCCGGAUAAAAGUGAAGGGGGCGG [G13U G45A],0.02
11,CCGCCUAACACUCCCAAAGCCGGUCCCAAGCCCGGAUAAAAGUGGAGGGGGCGG [G13C U18A],0.03
12,CCGCCUAACACUCCCAAGGCCGGUCCCAAGCCCGGAUAAAAGUGGAGGGGGCGG [G13C U18G],0.05
13,CCGCCUAACACUCCCAACGCCGGUCCCAAGCCCGGAUAAAAGUGGAGGGGGCGG [G13C U18C],0.04
14,CCGCCUAACACUCCCAAUGCCGGUCCCAAGCCCGGAUAAAAGUGGAGGGGGCGA [G13C G54A],0.03
15,CCGCCUAACACUCCCAAUGCCGGUCCCAAGCCCGGAUAAAAGUGGAGGGGGCGC [G13C G54C],0.02
16,CCGCCUAACACUCCCAAUGCCGGUCCCAAGCCCGGAUAAAAGUGGAGGGGGCGU [G13C G54U],0.04
17,CCGCCUAACACUCCCAAUGCCGGUCCCAAGCCCGGAUAAAAGUGGAGAGGGCGG [G13C G48A],0.01
18,CCGCCUAACACUCCCAAUGCCGGUCCCAAGCCCGGAUAAAAGUGGAGCGGGCGG [G13C G48C],0.02
19,CCGCCUAACACUCCCAAUGCCGGUCCCAAGCCCGGAUAAAAGUGGAGUGGGCGG [G13C G48U],0.01
20,CCGCCUAACACUUCCAAUGCCGGUCCCAAGCCCGGAUAAAAGUGGAGGGGGCGG [G13U],0.03
21,CCGCCUAACACUUCCAAUGCCGGUCCCAAGCCCGGAUAAAAGUGGAGGGGGCGA [G13U G54A],0.03
22,CCGCCUAACACUUCCAAUGCCGGUCCCAAGCCCGGAUAAAAGUGGAGGGGGCGC [G13U G54C],0.02
23,CCGCCUAACACUUCCAAUGCCGGUCCCAAGCCCGGAUAAAAGUGGAGGGGGCGU [G13U G54U],0.04
24,CCGCCUAACACUCCCAAUGCCGGUCCCAAGCCCGGACAAAAGUGGAGGGGGCGG [G13C U37C],0.03
25,CCGCCUAACACUCCCAAUGCCGGUCCCAAGCCCGGAGAAAAGUGGAGGGGGCGG [G13C U37G],0.04

row,Variant,self-cleavage
1,CCGCCUAACACUCCCAAUGCCGGUCCCAAGCCCGGAAAAAAGUGGAGGGGGCGG [G13C U37A],0.02
2,CCGCCUAACACUCCCAAUGCCGGUCCCAAGCCCGGAUAAAAGUGGAGGGGACGG [G13C G51A],0.02
3,CCGCCUAACACUCCCAAUGCCGGUCCCAAGCCCGGAUAAAAGUGGAGGGGCCGG [G13C G51C],0.01
4,CCGCCUAACACUCCCAAUGCCGGUCCCAAGCCCGGAUAAAAGUGGAGGGGUCGG [G13C G51U],0.02
5,CCGCCUAACACCCCCAAUGCCGGUCCCAAGCCCGGAUAAAAGUGGAGGGGGCGG [G13C U12C],0.03
6,CCGCCUAACACACCCAAUGCCGGUCCCAAGCCCGGAUAAAAGUGGAGGGGGCGG [G13C U12A],0.03
7,CCGCCUAACACGCCCAAUGCCGGUCCCAAGCCCGGAUAAAAGUGGAGGGGGCGG [G13C U12G],0.56
8,CCGCCUAACACUCCCAAUGCCGGUCCCAAGCCCGGAUAAAAGUGGAGGAGGCGG [G13C G49A],0.01
9,CCGCCUAACACUCCCAAUGCCGGUCCCAAGCCCGGAUAAAAGUGGAGGUGGCGG [G13C G49U],0.01
10,CCGCCUAACACUCCCAAUGCCGGUCCCAAGCCCGGAUAAAAGUGGAGGCGGCGG [G13C G49C],0.01
11,CCGCCUAACACUUCCAAUGCCCGUCCCAAGCCCGGAUAAAAGUGGAGGGGGCGG [G13U G22C],0.01
12,CCGCCUAACACUUCCAAUGCCAGUCCCAAGCCCGGAUAAAAGUGGAGGGGGCGG [G13U G22A],0.03
13,CCGCCUAACACUUCCAAUGCCUGUCCCAAGCCCGGAUAAAAGUGGAGGGGGCGG [G13U G22U],0.02
14,CCGCCUAACACUCCCAAUGCCGGUCCCAAGCCCGGAUAAAAGCGGAGGGGGCGG [G13C U43C],0.02
15,CCGCCUAACACUCCCAAUGCCGGUCCCAAGCCCGGAUAAAAGGGGAGGGGGCGG [G13C U43G],0.03
16,CCGCCUAACACUCCCAAUGCCGGUCCCAAGCCCGGAUAAAAGAGGAGGGGGCGG [G13C U43A],0.03
17,CCGCCUAACACUCCCAAUGCCGGUCCCAAGCCCGGAUAAAAGUCGAGGGGGCGG [G13C G44C],0.03
18,CCGCCUAACACUCCCAAUGCCGGUCCCAAGCCCGGAUAAAAGUUGAGGGGGCGG [G13C G44U],0.03
19,CCGCCUAACACUCCCAAUGCCGGUCCCAAGCCCGGAUAAAAGUAGAGGGGGCGG [G13C G44A],0.02
20,CCGCCUAACACUCCCAAUGCCGGUCCCAAGCCCGGAUAAAACUGGAGGGGGCGG [G13C G42C],0.02
21,CCGCCUAACACUCCCAAUGCCGGUCCCAAGCCCGGAUAAAAUUGGAGGGGGCGG [G13C G42U],0.01
22,CCGCCUAACACUUCCAAUGCCGGUCCCAAGCCCGCAUAAAAGUGGAGGGGGCGG [G13U G35C],0.03
23,CCGCCUAACACUUCCAAUGCCGGUCCCAAGCCCGAAUAAAAGUGGAGGGGGCGG [G13U G35A],0.03
24,CCGCCUAACACUUCCAAUGCCGGUCCCAAGCCCGUAUAAAAGUGGAGGGGGCGG [G13U G35U],0.03

# Reference: the RNAGym collection of RNA variant scans (doi:10.1002/anie.201605470)
